Assay [1] concerns L1210. Nature of the assay: Uptake of a initial concentration of 10 ug/mL of compound in medium by L1210 cells after 30 min expressed as drug concentration in cells. In kind it is functional, cell-based. Conditions: Mus musculus. The procedure, abridged: (§1)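 Cultured L1210 leukemia cells were incubated with drug in medium for set times. Cells were then washed in phosphate buffered saline and lysed by sonication in distilled water. Drug in the lysate was measured by HPLC on a short C18 column with methanol-water (65:35), against a peak-height standard curve that was linear over the range. Experiments were run in duplicate.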

Assay [2] deals with L1210. Nature of the assay: Uptake of a initial concentration of 100 ug/mL of compound in medium by L1210 cells after 10 min expressed as drug concentration in cells. It counts as functional, cell-based. The conditions noted are these: Mus musculus. The procedure, abridged: as §1
Assay [3] concerns L1210. In words: Uptake of a initial concentration of 10 ug/mL of compound in medium by L1210 cells after 60 min expressed as drug concentration in cells. In kind it is functional, cell-based. Conditions: Mus musculus. The procedure, abridged:
as §1

For assay [4], the system named is L1210. In words: Uptake of a initial concentration of 100 ug/mL of compound in medium by L1210 cells after 60 min expressed as drug concentration in cells. Conditions: Mus musculus. In kind it is functional, cell-based. The procedure, abridged: as §1
For assay [5], the system named is L1210. In words: Uptake of a initial concentration of 100 ug/mL of compound in medium by L1210 cells after 30 min expressed as drug concentration in cells. In kind it is functional, cell-based. Conditions: Mus musculus. A digest of the protocol:
as §1

The subject of assay [6] is L1210. Nature of the assay: Inhibition of L1210 leukemia cells, after exposure to compound for period of 1 hr. The conditions noted are these: Mus musculus, L1210, 1 h; read-out: ID50 (the source's name). It counts as functional. A digest of the protocol: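 Soft-agar colony-forming assay using L1210 murine lymphocytic leukemia cells at 4×10^4/mL. Drug exposure was either 1 h or continuous, with continuous dosing done by adding drug to the final plating medium (RPMI 1640, 10% fetal bovine serum, 1% penicillin/streptomycin, 0.3% agar). Read-out is percent survival of colony-forming cells, as the mean of six values (three plates in each of two experiments). ID50 is given as molar concentration.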

Assay [7] has as its system L1210. Nature of the assay: Uptake of a initial concentration of 10 ug/mL of compound in medium by L1210 cells after 10 min expressed as drug concentration in cells. Conditions: Mus musculus. In kind it is functional, cell-based. A digest of the protocol: as §1
For assay [8], the system named is L1210. Nature of the assay: The compound was evaluated for survival of L1210 cells, when compound was exposed for a period of […] 1X (10e -8)Mconc. It counts as functional, Mus musculus. A digest of the protocol: (§2)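 In a soft-agar colony-forming assay, L1210 murine lymphocytic leukemia cells (4×10^4/mL) were exposed to drug continuously, with drug added to the final plating medium. That medium was RPMI 1640 with 10% fetal bovine serum, 1% penicillin-streptomycin and 0.3% agar. Read-out was percent survival of colony-forming cells, given as the mean of six values (three plates, two experiments).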

In assay [9] the test system is L1210. In words: The compound was evaluated for survival of L1210 cells, when compound was exposed for a period of […] 1X (10e -9)M conc. It counts as functional, Mus musculus. The procedure, abridged:
as §2

Assay [10] deals with L1210. In words: The compound was evaluated for survival of L1210 cells, when compound was exposed for a period of 1 hr 5*(10e -5)M conc. In kind it is functional, Mus musculus. The procedure, abridged:
(§3)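 L1210 murine lymphocytic leukemia cells at 4×10^4/mL were exposed to drug for 1 h and then cloned in soft agar. The plating medium was RPMI 1640 with 10% fetal bovine serum, 1% penicillin-streptomycin and 0.3% agar. Read-out was percent survival of colony-forming cells, taken as the mean of six values (three plates in each of two experiments).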

For assay [11], the system named is L1210. In words: The compound was evaluated for survival of L1210 cells, when compound was exposed for a period of 1 hr 1X (10e -7)Mconc. In kind it is functional, Mus musculus. A digest of the protocol:
as §3

The subject of assay [12] is L1210. In words: The compound was evaluated for survival of L1210 cells, when compound was exposed for a period of 1 hr 1X (10e -5)M conc. In kind it is functional, Mus musculus. A digest of the protocol: as §3
For assay [13], the system named is L1210. In words: The compound was evaluated for survival of L1210 cells, when compound was exposed for a period of 1 hr 1X (10e -6)M conc. It counts as functional, Mus musculus. The procedure, abridged: as §3
For assay [14], the system named is L1210. Nature of the assay: The compound was evaluated for survival of L1210 cells, when compound was exposed for a period of […] 5*(10e -8)M conc. In kind it is functional, Mus musculus. A digest of the protocol: as §2
Assay [15] deals with L1210. In words: The compound was evaluated for survival of L1210 cells, when compound was exposed for a period of […] 1X (10e -7)M conc. It counts as functional, Mus musculus. The procedure, abridged: as §2

Consider `CC1=C(N)C(=O)c2c(COC(N)=O)c3n(c2C1=O)CC(N)C3OP(=O)(O)OC[C@H]1O[C@@H](n2ccc(=O)[nH]c2=O)[C@H](O)[C@@H]1O` (some centres undefined), for which the Concentration in the assay on L1210 [1] came out at 1 µg/mL; with L1210 [2], 20 µg/mL; in the assay on L1210 [3] it was 2.5 µg/mL; in the assay on L1210 [4], 1 µg/mL; with L1210 [5], 20 µg/mL; with L1210 [7] it was 8 µg/mL. The IC50 in the assay with L1210 [6] was determined as 13.3 µM.
For `CC1=C(N)C(=O)c2c(COC(N)=O)c3n(c2C1=O)CC(N)C3OP(=O)(O)OC[C@H]1O[C@@H](n2cc(F)c(=O)[nH]c2=O)C[C@@H]1O` (some centres undefined), in the assay with L1210 [6], the IC50 stood at 14 µM.
For the molecule `CO[C@@]12[C@H](COC(N)=O)C3=C(C(=O)C(C)=C(N)C3=O)N1C[C@@H]1N[C@@H]12.O=c1[nH]c(=O)n([C@H]2C[C@H](O)[C@@H](CO)O2)cc1F`, the Survival amounted to 70% in the assay with L1210 [8]; 84% in the assay with L1210 [9]; 2% with L1210 [10]; 100% in the assay with L1210 [11]; 1% with L1210 [12]; 48% in the assay on L1210 [13]. Further, the results for the Survival in the assay on L1210 [14] and with L1210 [15] were 42% and 3%, respectively.
As to `CC1=C(N)C(=O)c2c(COC(N)=O)c3n(c2C1=O)CC(N)C3[18OH]` (centres undefined), the IC50 with L1210 [6] worked out at 62 µM.
As for `O=c1[nH]c(=O)n([C@H]2C[C@H](O)[C@@H](CO)O2)cc1F` [FLOXURIDINE], the Survival amounted to 76% in the assay on L1210 [8]; 100% in the assay on L1210 [9]; 89% in the assay with L1210 [10]; 98% in the assay on L1210 [11]; 92% with L1210 [12]; 94% in the assay with L1210 [13]. The Survival was 68% in the assay with L1210 [14] and 62% in the assay on L1210 [15].
As to `CO[C@@]12[C@H](COC(N)=O)C3=C(C(=O)C(C)=C(N)C3=O)N1C[C@@H]1N[C@@H]12` [MITOMYCIN], the Survival in the assay on L1210 [8] was 100%; in the assay on L1210 [9] it was 98%; in the assay with L1210 [10], 2%; in the assay on L1210 [11], 89%; in the assay with L1210 [12] it was 1%; in the assay on L1210 [13], 52%. Also, the Survival in the assay on L1210 [14] is given as 73%; in the assay with L1210 [15], 7%. The IC50 with L1210 [6] came to 3.1 µM.
